The source of these data is ChEMBL document CHEMBL4177604, “Binding of triazole-linked galactosyl arylsulfonamides to galectin-3 affects Trypanosoma cruzi cell invasion” (Bioorg Med Chem, 2017).

Active and inactive are the calls of the source. The rule behind the calls is not given here.

The test system of series [1] is Trypanosoma cruzi. The series can be described thus: Antitrypanosomal activity against Trypanosoma cruzi Y trypomastigote infected in monkey LLCMK2 cells assessed as inhibition of cell invasion by trypanosoma by measuring infection index at 250 uM pretreated with cells for 30 mins followed by trypomastigote infection measured after 18 hrs by panoptic dye-based optical microscopic analysis (reference value: 68). The format is functional. In short, it runs like this: (§1)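 LLCMK2 cells adhered on coverslips, exposed to compound at 250 µM for 30 min, then infected with Y-strain trypomastigotes (1 x 10^5; 5 parasites per cell). Incubated 18 h at 37 °C, 5% CO2, then fixed, stained with panoptic dye and read by optical microscopy. Scored as % infected cells, mean amastigotes per cell, and infection index (% infected × mean parasites per cell). Triplicate.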

For series [2], the system named is Trypanosoma cruzi. The series can be described thus: Trypanocidal activity against Trypanosoma cruzi Y trypomastigote assessed as effect on parasite viability at 31.25 to 250 uM after 48 hrs by resazurin-based assay. The format is functional, organism-based. In short, it runs like this:
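Culture-derived Y-strain trypomastigotes, 1 x 10^6 per well, in RPMI 1640 with 10% FBS containing compound (250 to 31,25 µM). Held 48 h at 37 °C, 5% CO2. Resazurin added for 6 h, then read at 570 and 600 nm. Viability from OD570 minus OD600, relative to untreated parasites.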
In general terms: Alamar Blue is a resazurin reagent that responds to reducing activity.

Series [3] has as its system Trypanosoma cruzi. The series can be described thus: Antitrypanosomal activity against Trypanosoma cruzi Y trypomastigote infected in monkey LLC-MK2 cells assessed as inhibition of cell invasion by trypanosoma by measuring infected […] at 250 uM pretreated with cells for 30 mins followed by trypomastigote infection measured after 18 hrs by panoptic dye-based optical microscopic analysis (reference value: 63%). The format is functional. On the set-up: scale not given: the % may be the effect or the level left. In short, it runs like this: as §1

Series [4] relates to Trypanosoma cruzi. The series can be described thus: Antitrypanosomal activity against Trypanosoma cruzi Y trypomastigote infected in monkey LLC-MK2 cells assessed as inhibition of cell invasion by trypanosoma by measuring mean number of amastigote parasites per cells at 250 uM pretreated with cells for 30 mins followed by trypomastigote infection measured after 18 hrs by panoptic dye-based optical microscopic analysis. The format is functional, organism-based. In short, it runs like this: as §1

Series [5] addresses T1, Trans-sialidase (Trypanosoma cruzi) (UniProt Q26964).
T1 sequence (whole entry): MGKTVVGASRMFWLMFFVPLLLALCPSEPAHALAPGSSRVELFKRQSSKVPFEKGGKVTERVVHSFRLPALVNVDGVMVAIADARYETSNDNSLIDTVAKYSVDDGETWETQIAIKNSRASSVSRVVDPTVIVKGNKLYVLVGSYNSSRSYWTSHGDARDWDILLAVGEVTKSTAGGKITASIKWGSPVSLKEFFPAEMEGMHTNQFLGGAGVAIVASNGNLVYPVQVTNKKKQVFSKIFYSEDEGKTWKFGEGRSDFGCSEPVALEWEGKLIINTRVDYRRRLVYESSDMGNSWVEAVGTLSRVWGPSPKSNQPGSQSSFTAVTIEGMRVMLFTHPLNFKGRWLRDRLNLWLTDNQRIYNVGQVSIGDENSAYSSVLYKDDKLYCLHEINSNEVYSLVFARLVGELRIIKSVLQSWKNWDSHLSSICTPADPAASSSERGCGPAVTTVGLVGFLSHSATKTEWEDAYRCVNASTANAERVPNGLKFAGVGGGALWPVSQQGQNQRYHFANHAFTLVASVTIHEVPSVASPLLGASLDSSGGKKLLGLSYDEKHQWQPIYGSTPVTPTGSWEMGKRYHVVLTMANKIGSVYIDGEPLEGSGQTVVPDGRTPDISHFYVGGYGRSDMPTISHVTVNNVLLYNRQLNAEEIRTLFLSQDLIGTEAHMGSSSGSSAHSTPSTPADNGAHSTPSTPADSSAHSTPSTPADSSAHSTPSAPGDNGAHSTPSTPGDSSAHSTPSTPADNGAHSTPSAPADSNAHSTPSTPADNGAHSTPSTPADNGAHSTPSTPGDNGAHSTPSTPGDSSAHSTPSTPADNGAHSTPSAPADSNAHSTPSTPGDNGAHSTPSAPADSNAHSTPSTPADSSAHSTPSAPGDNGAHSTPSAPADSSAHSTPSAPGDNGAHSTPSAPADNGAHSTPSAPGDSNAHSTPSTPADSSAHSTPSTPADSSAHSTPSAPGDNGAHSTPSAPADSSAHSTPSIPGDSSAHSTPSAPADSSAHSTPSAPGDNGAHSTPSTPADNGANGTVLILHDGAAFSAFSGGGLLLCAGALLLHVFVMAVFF
The series can be described thus: Inhibition of recombinant His-tagged Trypanosoma cruzi trans-sialidase N-terminal catalytic domain at 1 mM preincubated for 10 mins followed by MuNANA addition measured over 5 mins by fluorimetric assay relative to control. In short, it runs like this: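 Recombinant His-tagged 70 kDa trans-sialidase, truncated to the catalytic N-terminal domain, in phosphate buffer pH 7. Preincubated with inhibitor at 1.0 mM final for 10 min at 26 °C. MuNANA added to 0.1 mM and released fluorescence followed over 5 min (ex 360/em 460 nm). Triplicate. %I = 100 × [1 − Vi/V0].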

A further series deals with LLC-MK2. The series can be described thus: Cytotoxicity against monkey LLC-MK2 cells assessed as reduction in cell viability after 48 hrs by MTT assay. Conditions: rhesus monkey, llc-mk2, 48 h. The format is cell-based, Macaca mulatta. In short, it runs like this: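 LLCMK2 cells, 1 x 10^4 per well, adhered overnight in RPMI 1640 with 10% FBS. Exposed to 500 to 67,5 µM compound in triplicate for 48 h at 37 °C, 5% CO2. MTT added for 4 h, formazan dissolved in DMSO, absorbance at 570 nm.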

The target of the next series is Galectin-3 (Homo sapiens, UniProt P17931). The series can be described thus: Binding affinity to recombinant human galectin-3 expressed in Escherichia coli BL21 after 3 hrs. In short, it runs like this:
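Human galectin-3 expressed in E. coli BL21, purified on lactosyl-Sepharose, immobilized at 150 µg/mL (20 mM sodium acetate, pH 4.0, 16 h, 4 °C) on NHS-activated label-free biosensor. Compound dissolved in DMSO, diluted into PBS pH 7.4 with 1% or 2% DMSO, 0.09–400 µM, triplicate. Wavelength shift (pm) read over 3 h at 25 °C, blank-subtracted. EC50 from one-site binding fit.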

The next series addresses T2, Trans-sialidase (Trypanosoma cruzi, UniProt Q26964).
T2 sequence (Q26964 whole entry): T1 sequence (whole entry)
The series can be described thus: Inhibition of Trypanosoma cruzi trans-sialidase using Trifluoromethylumbelliferyl alpha-sialoside as substrate by UV/visible spectrophotometer.

Galectin-3, sequence (P17931 whole entry): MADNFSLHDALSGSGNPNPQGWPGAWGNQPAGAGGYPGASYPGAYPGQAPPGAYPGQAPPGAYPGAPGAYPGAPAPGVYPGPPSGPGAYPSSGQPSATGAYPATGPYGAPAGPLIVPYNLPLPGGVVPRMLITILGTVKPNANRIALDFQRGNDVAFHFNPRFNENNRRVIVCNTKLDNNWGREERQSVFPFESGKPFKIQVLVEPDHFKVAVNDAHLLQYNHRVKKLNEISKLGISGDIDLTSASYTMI

One may read the inhibition as the change of the read-out against control, counted positive when it falls. Consider `CO[C@@H]1O[C@H](CO)[C@H](O)[C@H](OCc2cn(-c3ccc(S(=O)(=O)Nc4ccccn4)cc3)nn2)[C@H]1O`, for which, in the series on Trypanosoma cruzi [1], the Activity_index is on record as 28 - 44. In addition, the result in the series with Trypanosoma cruzi [2] was inactive. For the same molecule, the Activity in the series on Trypanosoma cruzi [3] is 47 - 54%; with LLC-MK2 it was “Non-Toxic”. Also, the outcome with Trypanosoma cruzi [4] was Active. Further, the inhibition in series [5] was in the range of 4.5 to 16%.

One may read the EC50 as the concentration that produces a half-maximal response. As for `CO[C@@H]1O[C@H](CO)[C@H](O)[C@H](OCc2cn(-c3ccc(S(=O)(=O)Nc4nc(C)cc(C)n4)cc3)nn2)[C@H]1O`, the Activity_index in the series with Trypanosoma cruzi [1] is on record as 28 - 44. In the series on Trypanosoma cruzi [2], the result was inactive. For the same molecule, the Activity with Trypanosoma cruzi [3] is 47 - 54%; on Galectin-3, “Dose-dependent effect”; in the series with LLC-MK2, “Non-Toxic”. In addition, on Galectin-3, the EC50 amounted to 67.7 µM. In addition, the outcome in the series on Trypanosoma cruzi [4] was Active. The inhibition in series [5] fell in the range of 4.5 to 16%.

As to `COc1cc(NS(=O)(=O)c2ccc(-n3cc(CO[C@H]4[C@@H](O)[C@@H](CO)O[C@@H](OC)[C@@H]4O)nn3)cc2)nc(OC)n1`, the Activity_index in the series on Trypanosoma cruzi [1] is listed as 20. The outcome with Trypanosoma cruzi [2] was inactive. The figures for the Activity in the series with Trypanosoma cruzi [3], on Galectin-3 and in the series with LLC-MK2 were 38%, “Dose-dependent effect” and “Non-Toxic”, respectively. For the same molecule, at Galectin-3, the EC50 came to 18.3 µM. In the series on Trypanosoma cruzi [4], the outcome was Active. For the same molecule, the inhibition in series [5] was in the range of 4.5 to 16%.

For `CO[C@@H]1O[C@H](CO)[C@H](O)[C@H](OCc2cn(-c3ccc(S(=O)(=O)Nc4cc(C)on4)cc3)nn2)[C@H]1O`, the Activity_index in the series with Trypanosoma cruzi [1] is 20. For the same molecule, in the series with Trypanosoma cruzi [2], the result was inactive. The Activity in the series on Trypanosoma cruzi [3] was 41%; at Galectin-3, “Dose-dependent effect”; in the series on LLC-MK2, “Non-Toxic”. Also, the EC50 on Galectin-3 was found to be 17.2 µM. The result with Trypanosoma cruzi [4] was Active. Further, the inhibition in series [5] lay within 4.5 to 16%.

The IC50 is the concentration needed to halve the response being measured. As to `Cc1ccc(S(=O)(=O)N2c3ccccc3C(=O)/C(=C/c3ccc(O)c(O)c3)C2c2ccc(O)c(O)c2)cc1` (stereo not drawn), the IC50 against Trans-sialidase is 600 nM.

On to `CO[C@@H]1O[C@H](CO)[C@H](O)[C@H](OCc2cn(-c3ccc(S(N)(=O)=O)cc3)nn2)[C@H]1O`, for which the Activity_index in the series with Trypanosoma cruzi [1] is reported as 28 - 44. Further, the outcome in the series with Trypanosoma cruzi [2] was inactive. The Activity was 47 - 54% in the series on Trypanosoma cruzi [3], “Dose-dependent effect” on Galectin-3 and “Non-Toxic” with LLC-MK2. In addition, the concentration for a half-maximal effect (EC50) at Galectin-3 came to 40.7 µM. Further, in the series with Trypanosoma cruzi [4], the result was Active. For the same molecule, in series [5], the inhibition lay within 4.5 to 16%.

For the molecule `CO[C@@H]1O[C@H](CO)[C@H](O)[C@H](OCc2cn(-c3ccc(S(=O)(=O)NC(C)=O)cc3)nn2)[C@H]1O`, the Activity_index in the series on Trypanosoma cruzi [1] was 28 - 44. Besides, the result with Trypanosoma cruzi [2] was inactive. In addition, the values for the Activity in the series with Trypanosoma cruzi [3], at Galectin-3 and with LLC-MK2 were 47 - 54%, “Dose-dependent effect” and “Non-Toxic”, respectively. In addition, on Galectin-3, the EC50 was 205 µM. For the same molecule, the result with Trypanosoma cruzi [4] was Active. Moreover, the inhibition in series [5] stood at 88%.

As for `CO[C@@H]1O[C@H](CO)[C@H](O)[C@H](OCc2cn(-c3ccc(S(=O)(=O)Nc4nccc(C)n4)cc3)nn2)[C@H]1O`, in the series with Trypanosoma cruzi [1], the Activity_index was 28 - 44. Further, the outcome with Trypanosoma cruzi [2] was inactive. The Activity in the series with Trypanosoma cruzi [3] is on record as 47 - 54%; in the series on LLC-MK2, “Non-Toxic”. Besides, the result in the series with Trypanosoma cruzi [4] was Active. Moreover, in series [5], the inhibition fell in the range of 4.5 to 16%.
